From ChEMBL document CHEMBL1125789, “Synthesis and selective class III antiarrhythmic activity of novel N-heteroaralkyl-substituted 1-(aryloxy)-2-propanolamine and related propylamine derivatives” (J Med Chem, 1991)

What was measured:
Canis familiaris [1] = species: Canis familiaris; assay: Maximum rate of rise of the upstroke of transmembrane potential, in canine Purkinje Fibers at a concentration of 3.0 uM at 1000 ms (simulating normal heart rate); type: functional; set-up: unit not given here; conditions: Canis lupus familiaris, Purkinje fiber
Method in brief: (§1)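 Isolated canine Purkinje fiber bundles were driven by square-wave pulses 2.0 ms long at 2× threshold and equilibrated ≥1 h to steady state. Each concentration was superfused 45–60 min before recording, and action potentials were sampled at 4–6 sites per fiber in control and after drug, giving Vmax and APD to −60 mV.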

Canis familiaris [2] = assay: Atrial effective refractory period by the compound in open chest anesthetized dog, after iv administration at a dose of 5.0 mg/kg.; type: functional, Canis lupus familiaris, Cardiac atrium; set-up: unit not given here
Method in brief: (§2)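 Open-chest mongrel dogs under sodium pentobarbital anesthesia (30 mg/kg iv plus 5 mg/kg per h), paced at basic cycle length 300 ms. Atrial effective refractory period was determined by electrical stimulation before and after iv or intraduodenal compound and reported as change from control.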

Canis familiaris [3] = assay: Mean arterial pressure by the compound in open chest anesthetized dog, after iv administration at a dose of 5.0 mg/kg.; type: functional, Canis lupus familiaris, Artery; set-up: unit not given here
Method in brief: (§3)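 Hemodynamics (heart rate, mean arterial pressure) recorded in pentobarbital-anesthetized (30 mg/kg iv, 5 mg/kg per h maintenance) open-chest mongrel dogs during the refractoriness study at BCL 300 ms. Readings were taken before and after iv or intraduodenal compound and expressed as change from control.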

Canis familiaris [4] = species: Canis familiaris; assay: Maximum rate of rise of the upstroke of transmembrane potential, in canine Purkinje Fibers at a concentration of 0.3 uM at 1000 ms (simulating normal heart rate); type: functional; set-up: unit not given here; conditions: Canis lupus familiaris, Purkinje fiber; method in brief: as §1
Canis familiaris [5] = assay: Atrial conduction time by the compound in open chest anesthetized dog, after iv administration at a dose of 5.0 mg/kg.; type: functional, Canis lupus familiaris, Cardiac atrium; set-up: unit not given here
Method in brief: (§4)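 Mongrel dogs anesthetized with sodium pentobarbital (30 mg/kg iv, then 5 mg/kg per h), chest opened, paced at BCL 300 ms. Atrial conduction time was taken as the interval between electrograms recorded at the proximal and distal sites of the atrial recording electrode array, before and after iv or intraduodenal dosing. Values are changes from control.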

Canis familiaris [6] = species: Canis familiaris; assay: repolarization to reach -60mV, in canine Purkinje Fibers at a concentration of 3.0 uM at 1000 ms (simulating normal heart rate); type: functional, Canis lupus familiaris, Purkinje fiber
Method in brief: (§5)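 Purkinje fiber bundles were stimulated with square-wave current pulses of 2.0 ms at twice threshold and equilibrated for at least 1 h, or until action potential parameters were steady. Each concentration was superfused for 45-60 min to reach steady state. Action potentials were recorded at four to six sites per fiber, under control and after drug.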

Canis familiaris [7] = species: Canis familiaris; assay: repolarization to reach -60mV, in canine Purkinje Fibers at a concentration of 1.0 uM at 1000 ms (simulating normal heart rate); type: functional, Canis lupus familiaris, Purkinje fiber; method in brief: as §5
Canis familiaris [8] = species: Canis familiaris; assay: Repolarization to reach -60mV, in canine Purkinje Fibers at a concentration of 0.3 uM at 300 ms (simulating tachycardia); type: functional, Canis lupus familiaris, Purkinje fiber; method in brief: as §1
Canis familiaris [9] = assay: Mean arterial pressure by the compound in open chest anesthetized dog, after id administration at a dose of 10 mg/kg.; type: functional, Canis lupus familiaris, Artery; conditions: route intraduodenal; method in brief: as §3
Canis familiaris [10] = assay: Heart beat by the compound in open chest anesthetized dog, after iv administration at a dose of 5.0 mg/kg.; type: functional, Canis lupus familiaris; set-up: unit not given here; method in brief: as §3
Canis familiaris [11] = species: Canis familiaris; assay: Maximum rate of rise of the upstroke of transmembrane potential, in canine Purkinje Fibers at a concentration of 1.0 uM at 1000 ms (simulating normal heart rate); type: functional; set-up: unit not given here; conditions: Canis lupus familiaris, Purkinje fiber; method in brief: as §1
Canis familiaris [12] = assay: Ventricular conduction time by the compound in open chest anesthetized dog, after id administration at a dose of 10 mg/kg.; type: functional, Canis lupus familiaris, Heart; conditions: route intraduodenal
Method in brief: (§6)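 Mongrel dogs were anesthetized with sodium pentobarbital (30 mg/kg iv, then 5 mg/kg per h), the chest opened, and the heart paced at BCL 300 ms. Compound was given iv or intraduodenally. Ventricular conduction time was taken as the interval between electrograms at the proximal and distal sites of the recording electrode array. 2-5 dogs per dose.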

Canis familiaris [13] = assay: Ventricular conduction time by the compound in open chest anesthetized dog, after iv administration at a dose of 5.0 mg/kg.; type: functional, Canis lupus familiaris, Heart; set-up: unit not given here; method in brief: as §6
Canis familiaris [14] = assay: Atrial conduction time by the compound in open chest anesthetized dog, after id administration at a dose of 10 mg/kg.; type: functional, Canis lupus familiaris, Cardiac atrium; conditions: route intraduodenal; method in brief: as §4
Canis familiaris [15] = species: Canis familiaris; assay: Maximum rate of rise of the upstroke of transmembrane potential, in canine Purkinje Fibers at a concentration of 1.0 uM at 300 ms (simulating tachycardia); type: functional; set-up: unit not given here; conditions: Canis lupus familiaris, Purkinje fiber; method in brief: as §1
Canis familiaris [16] = species: Canis familiaris; assay: Repolarization to reach -60mV, in canine Purkinje Fibers at a concentration of 3.0 uM at 300 ms (simulating tachycardia); type: functional, Canis lupus familiaris, Purkinje fiber; method in brief: as §1
Canis familiaris [17] = assay: Heart beat by the compound in open chest anesthetized dog, after id administration at a dose of 10 mg/kg.; type: functional, Canis lupus familiaris; conditions: route intraduodenal; method in brief: as §3
Canis familiaris [18] = species: Canis familiaris; assay: Maximum rate of rise of the upstroke of transmembrane potential, in canine Purkinje Fibers at a concentration of 3.0 uM at 300 ms (simulating tachycardia); type: functional; set-up: unit not given here; conditions: Canis lupus familiaris, Purkinje fiber; method in brief: as §1
Canis familiaris [19] = assay: Ventricular effective refractory period by the compound in open chest anesthetized dog, after id administration at a dose of 10 mg/kg.; type: functional, Canis lupus familiaris, Heart; conditions: route intraduodenal
Canis familiaris [20] = species: Canis familiaris; assay: repolarization to reach -60mV, in canine Purkinje Fibers at a concentration of 0.3 uM at 1000 ms (simulating normal heart rate); type: functional, Canis lupus familiaris, Purkinje fiber; method in brief: as §5
Canis familiaris [21] = assay: Atrial effective refractory period by the compound in open chest anesthetized dog, after id administration at a dose of 10 mg/kg.; type: functional, Canis lupus familiaris, Cardiac atrium; conditions: route intraduodenal; method in brief: as §2
Canis familiaris [22] = assay: Ventricular effective refractory period by the compound in open chest anesthetized dog, after iv administration at a dose of 5.0 mg/kg.; type: functional, Canis lupus familiaris, Heart; set-up: unit not given here
Canis familiaris [23] = species: Canis familiaris; assay: Repolarization to reach -60mV, in canine Purkinje Fibers at a concentration of 1.0 uM at 300 ms (simulating tachycardia); type: functional, Canis lupus familiaris, Purkinje fiber; method in brief: as §1
Canis familiaris [24] = species: Canis familiaris; assay: Maximum rate of rise of the upstroke of transmembrane potential, in canine Purkinje Fibers at a concentration of 0.3 uM at 300 ms (simulating tachycardia); type: functional; set-up: unit not given here; conditions: Canis lupus familiaris, Purkinje fiber; method in brief: as §1
Canis familiaris [25] = species: Canis familiaris; assay: repolarization to reach -60mV, in canine Purkinje Fibers at a concentration of 30 uM at 1000 ms (simulating normal heart rate); type: functional, Canis lupus familiaris, Purkinje fiber; method in brief: as §5
Canis familiaris [26] = assay: Atrial effective refractory period by the compound in open chest anesthetized dog, after iv administration at a dose of 10.0 mg/kg.; type: functional, Canis lupus familiaris, Cardiac atrium; method in brief: as §2
Canis familiaris [27] = species: Canis familiaris; assay: Maximum rate of rise of the upstroke of transmembrane potential, in canine Purkinje Fibers at a concentration of 300 uM at 1000 ms (simulating normal heart rate); type: functional; conditions: Canis lupus familiaris, Purkinje fiber; method in brief: as §1
Canis familiaris [28] = assay: Heart beat by the compound in open chest anesthetized dog, after iv administration at a dose of 2.5 mg/kg.; type: functional, Canis lupus familiaris; method in brief: as §3
Canis familiaris [29] = assay: Atrial conduction time by the compound in open chest anesthetized dog, after iv administration at a dose of 2.5 mg/kg.; type: functional, Canis lupus familiaris, Cardiac atrium; method in brief: as §4
Canis familiaris [30] = assay: Atrial effective refractory period by the compound in open chest anesthetized dog, after iv administration at a dose of 2.5 mg/kg.; type: functional, Canis lupus familiaris, Cardiac atrium; method in brief: as §2
Canis familiaris [31] = assay: Mean arterial pressure by the compound in open chest anesthetized dog, after iv administration at a dose of 10.0 mg/kg.; type: functional, Canis lupus familiaris, Artery; method in brief: as §3
Canis familiaris [32] = species: Canis familiaris; assay: Maximum rate of rise of the upstroke of transmembrane potential, in canine Purkinje Fibers at a concentration of 30 uM at 1000 ms (simulating normal heart rate); type: functional; conditions: Canis lupus familiaris, Purkinje fiber; method in brief: as §1
Canis familiaris [33] = species: Canis familiaris; assay: repolarization to reach -60mV, in canine Purkinje Fibers at a concentration of 300 uM at 1000 ms (simulating normal heart rate); type: functional, Canis lupus familiaris, Purkinje fiber; method in brief: as §5
Canis familiaris [34] = species: Canis familiaris; assay: Repolarization to reach -60mV, in canine Purkinje Fibers at a concentration of 300 uM at 300 ms (simulating tachycardia); type: functional, Canis lupus familiaris, Purkinje fiber; method in brief: as §5
Canis familiaris [35] = assay: Ventricular effective refractory period by the compound in open chest anesthetized dog, after iv administration at a dose of 10.0 mg/kg.; type: functional, Canis lupus familiaris, Heart
Canis familiaris [36] = species: Canis familiaris; assay: Maximum rate of rise of the upstroke of transmembrane potential, in canine Purkinje Fibers at a concentration of 30 uM at 300 ms (simulating tachycardia); type: functional; conditions: Canis lupus familiaris, Purkinje fiber; method in brief: as §1
Canis familiaris [37] = assay: Ventricular conduction time by the compound in open chest anesthetized dog, after iv administration at a dose of 2.5 mg/kg.; type: functional, Canis lupus familiaris, Heart; method in brief: as §6
Canis familiaris [38] = assay: Mean arterial pressure by the compound in open chest anesthetized dog, after iv administration at a dose of 2.5 mg/kg.; type: functional, Canis lupus familiaris, Artery; method in brief: as §3
Canis familiaris [39] = assay: Heart beat by the compound in open chest anesthetized dog, after iv administration at a dose of 10.0 mg/kg.; type: functional, Canis lupus familiaris; method in brief: as §3
Canis familiaris [40] = species: Canis familiaris; assay: Repolarization to reach -60mV, in canine Purkinje Fibers at a concentration of 30 uM at 300 ms (simulating tachycardia); type: functional, Canis lupus familiaris, Purkinje fiber; method in brief: as §5
Canis familiaris [41] = assay: Ventricular conduction time by the compound in open chest anesthetized dog, after iv administration at a dose of 10.0 mg/kg.; type: functional, Canis lupus familiaris, Heart; method in brief: as §6
Canis familiaris [42] = species: Canis familiaris; assay: Maximum rate of rise of the upstroke of transmembrane potential, in canine Purkinje Fibers at a concentration of 300 uM at 300 ms (simulating tachycardia); type: functional; conditions: Canis lupus familiaris, Purkinje fiber; method in brief: as §1
Canis familiaris [43] = assay: Ventricular effective refractory period by the compound in open chest anesthetized dog, after iv administration at a dose of 2.5 mg/kg.; type: functional, Canis lupus familiaris, Heart
Canis familiaris [44] = assay: Atrial conduction time by the compound in open chest anesthetized dog, after iv administration at a dose of 10.0 mg/kg.; type: functional, Canis lupus familiaris, Cardiac atrium; method in brief: as §4

SMILES: CN(Cc1ccc2ccccc2n1)CC(O)COc1ccc(NS(C)(=O)=O)cc1 (stereo not given)
- Vmax (Canis familiaris [1]): -7
- AERP (Canis familiaris [2]): 45
- MBP (Canis familiaris [3]): -9
- Vmax (Canis familiaris [4]): -2
- ACT (Canis familiaris [5]): -9
- APD (Canis familiaris [6]): 62%
- APD (Canis familiaris [7]): 43%
- APD (Canis familiaris [8]): 8%
- MBP (Canis familiaris [9]): -5
- HR (Canis familiaris [10]): -18
- Vmax (Canis familiaris [11]): 6
- VCT (Canis familiaris [12]): 1
- VCT (Canis familiaris [13]): -2
- ACT (Canis familiaris [14]): -4
- Vmax (Canis familiaris [15]): 15
- APD (Canis familiaris [16]): 27%
- HR (Canis familiaris [17]): -15
- Vmax (Canis familiaris [18]): -9
- VERP (Canis familiaris [19]): 20
- APD (Canis familiaris [20]): 19%
- AERP (Canis familiaris [21]): 31
- VERP (Canis familiaris [22]): 21
- APD (Canis familiaris [23]): 19%
- Vmax (Canis familiaris [24]): 5

SMILES: CC(C)NCC(O)c1ccc(NS(C)(=O)=O)cc1 (racemic) [SOTALOL]
- APD (Canis familiaris [25]): 56%
- AERP (Canis familiaris [26]): 68
- AERP (Canis familiaris [2]): 57
- MBP (Canis familiaris [3]): -17
- ACT (Canis familiaris [5]): -7
- Vmax (Canis familiaris [27]): -10
- HR (Canis familiaris [28]): -27
- ACT (Canis familiaris [29]): -5
- AERP (Canis familiaris [30]): 42
- HR (Canis familiaris [10]): -28
- MBP (Canis familiaris [31]): -29
- Vmax (Canis familiaris [32]): 2
- VCT (Canis familiaris [13]): -1
- APD (Canis familiaris [33]): 86%
- APD (Canis familiaris [34]): 36%
- VERP (Canis familiaris [35]): 30
- Vmax (Canis familiaris [36]): -12
- VCT (Canis familiaris [37]): -1
- MBP (Canis familiaris [38]): -16
- HR (Canis familiaris [39]): -39
- APD (Canis familiaris [40]): 18%
- VCT (Canis familiaris [41]): -4
- VERP (Canis familiaris [22]): 25
- Vmax (Canis familiaris [42]): -20
- VERP (Canis familiaris [43]): 19
- ACT (Canis familiaris [44]): -4
